According to ChEMBL document CHEMBL3352430, “4-Aminopyridyl-based CYP51 inhibitors as anti-Trypanosoma cruzi drug leads with improved pharmacokinetic profile and in vivo potency” (J Med Chem, 2014):

Columns and labels:
[1] = test system: Trypanosoma cruzi; assay: Antitrypanosomal activity against Trypanosoma cruzi Y luc infected in mouse assessed as inhibition of parasitemia at 25 mg/kg, po bid in 20% Kolliphor administered for 4 consecutive days starting on day 3 of infection measured on day 7 post infection relative to vehicle-treated control; assay type: functional
Summary of the method: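 Female Swiss Webster mice, 8 weeks old, infected ip with 10^5 T. cruzi Y luc trypomastigotes. Only mice with detectable luminescence on day 3 were treated. Compound given by oral gavage bid for four days, as a suspension in 20% HPβCD or a solution in 20% Kolliphor, five mice per group. Vehicle group and benznidazole 50 mg/kg served as controls. On day 7, mice were injected ip with 150 mg/kg d-luciferin and imaged after 5 min under isoflurane. Percent inhibition calculated against untreated mice; two-tailed paired t test.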

[2] = test system: Intestine; assay: Drug uptake in mouse intestine at 50 mg/kg, po in 20% Kolliphor measured at 8 hrs post dose; assay type: ADME, organism-based; set-up: dose 50 mg/kg, route oral; conditions: in vivo
Summary of the method: (§1)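 Female Swiss Webster mice, 8 weeks old, given a single 50 mg/kg oral gavage dose in 20% HPβCD or 20% Kolliphor. Tissues taken from three mice at 2 and 8 h post dose. Homogenized by probe sonication in PBS (1:4 w/v), protein precipitated with acetonitrile, and compound measured by LC-MS/MS in μM.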

[3] = Drug uptake in mouse skeletal muscle at 50 mg/kg, po in 20% HP-beta-CD measured at 8 hrs post dose; assay type: ADME, organism-based, Muscle tissue; set-up: dose 50 mg/kg, route oral; conditions: in vivo; summary of the method: as §1
[4] = test system: Liver; assay: Drug uptake in mouse liver at 50 mg/kg, po in 20% HP-beta-CD measured at 8 hrs post dose; assay type: ADME, organism-based; set-up: dose 50 mg/kg, route oral; conditions: in vivo; summary of the method: as §1
[5] = test system: Trypanosoma cruzi; assay: Antitrypanosomal activity against Trypanosoma cruzi Y luc infected in mouse assessed as inhibition of parasitemia at 40 mg/kg, ip bid in 60% DMSO administered for 4 consecutive days starting on day 3 of infection measured on day 7 post infection relative to vehicle-treated control
[6] = test system: Intestine; assay: Drug uptake in mouse intestine at 50 mg/kg, po in 20% HP-beta-CD measured at 8 hrs post dose; assay type: ADME, organism-based; set-up: dose 50 mg/kg, route oral; conditions: in vivo; summary of the method: as §1
[7] = test system: Trypanosoma cruzi; assay: Antitrypanosomal activity against Trypanosoma cruzi amastigotes infected in mouse C2C12 cells after 72 hrs by DAPI staining method; assay type: functional, organism-based; conditions: C2C12, 72 h
[8] = target: Cytochrome P450 2D6 (Homo sapiens, UniProt P10635); assay: Inhibition of CYP2D6 in human liver microsomes at 1 uM; assay type: ADME
Chain of Cytochrome P450 2D6 (P10635 whole entry): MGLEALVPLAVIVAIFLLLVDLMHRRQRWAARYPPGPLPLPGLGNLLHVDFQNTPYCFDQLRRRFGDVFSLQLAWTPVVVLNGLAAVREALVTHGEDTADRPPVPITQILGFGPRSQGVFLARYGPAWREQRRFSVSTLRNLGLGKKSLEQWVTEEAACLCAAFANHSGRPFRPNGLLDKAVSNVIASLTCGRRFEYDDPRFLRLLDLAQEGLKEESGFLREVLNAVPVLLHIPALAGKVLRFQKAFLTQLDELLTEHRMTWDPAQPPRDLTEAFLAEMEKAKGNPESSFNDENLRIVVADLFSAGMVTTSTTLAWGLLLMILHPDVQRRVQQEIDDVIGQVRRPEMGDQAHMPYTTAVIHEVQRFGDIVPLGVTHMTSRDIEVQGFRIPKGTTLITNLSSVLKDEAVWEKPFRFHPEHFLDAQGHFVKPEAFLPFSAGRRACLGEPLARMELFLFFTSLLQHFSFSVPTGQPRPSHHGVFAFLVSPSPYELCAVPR

[9] = Drug uptake in mouse fat at 50 mg/kg, po in 20% Kolliphor measured at 8 hrs post dose; assay type: ADME, organism-based, Adipose tissue; set-up: dose 50 mg/kg, route oral; conditions: in vivo; summary of the method: as §1
[10] = test system: Liver microsome; assay: Half life in rat liver microsomes; assay type: ADME
[11] = target: Cytochrome P450 3A4 (Homo sapiens, UniProt P08684); assay: Inhibition of CYP3A4 in human liver microsomes at 1 uM; assay type: ADME
Chain of Cytochrome P450 3A4 (P08684 whole entry): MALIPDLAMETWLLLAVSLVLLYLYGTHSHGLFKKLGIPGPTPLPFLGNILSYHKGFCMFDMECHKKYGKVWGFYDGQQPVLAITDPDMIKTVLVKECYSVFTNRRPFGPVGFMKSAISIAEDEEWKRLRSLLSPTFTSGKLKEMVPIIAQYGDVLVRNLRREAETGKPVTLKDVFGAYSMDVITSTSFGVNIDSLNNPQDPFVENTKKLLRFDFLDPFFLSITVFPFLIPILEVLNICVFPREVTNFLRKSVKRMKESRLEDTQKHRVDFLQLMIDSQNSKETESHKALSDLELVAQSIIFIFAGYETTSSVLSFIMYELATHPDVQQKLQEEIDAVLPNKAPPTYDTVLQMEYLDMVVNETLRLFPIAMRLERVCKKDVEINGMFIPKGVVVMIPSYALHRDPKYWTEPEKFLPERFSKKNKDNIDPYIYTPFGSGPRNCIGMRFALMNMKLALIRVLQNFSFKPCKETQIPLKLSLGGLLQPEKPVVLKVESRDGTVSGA

[12] = target: Cytochrome P450 2C9 (Homo sapiens, UniProt P11712); assay: Inhibition of CYP2C9 in human liver microsomes at 1 uM; assay type: ADME
Chain of Cytochrome P450 2C9 (P11712 whole entry): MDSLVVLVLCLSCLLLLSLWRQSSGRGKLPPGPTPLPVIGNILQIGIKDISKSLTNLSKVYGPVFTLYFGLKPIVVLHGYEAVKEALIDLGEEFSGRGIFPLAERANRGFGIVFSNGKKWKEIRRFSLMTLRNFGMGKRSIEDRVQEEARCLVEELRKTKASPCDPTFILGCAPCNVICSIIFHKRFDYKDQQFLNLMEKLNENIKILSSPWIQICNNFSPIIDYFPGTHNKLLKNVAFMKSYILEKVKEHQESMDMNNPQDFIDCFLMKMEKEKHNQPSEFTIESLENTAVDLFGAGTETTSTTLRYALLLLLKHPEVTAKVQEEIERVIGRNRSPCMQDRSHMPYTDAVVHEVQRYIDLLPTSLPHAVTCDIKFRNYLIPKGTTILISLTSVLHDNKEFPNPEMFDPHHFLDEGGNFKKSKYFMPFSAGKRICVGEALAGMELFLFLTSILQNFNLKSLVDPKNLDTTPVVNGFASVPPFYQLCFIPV

[13] = test system: Liver; assay: Drug uptake in mouse liver at 50 mg/kg, po in 20% Kolliphor measured at 8 hrs post dose; assay type: ADME, organism-based; set-up: dose 50 mg/kg, route oral; conditions: in vivo; summary of the method: as §1
[14] = test system: Heart; assay: Drug uptake in mouse heart at 50 mg/kg, po in 20% HP-beta-CD measured at 8 hrs post dose; assay type: ADME, organism-based; set-up: dose 50 mg/kg, route oral; conditions: in vivo; summary of the method: as §1
[15] = test system: Lung; assay: Drug uptake in mouse lung at 50 mg/kg, po in 20% Kolliphor measured at 8 hrs post dose; assay type: ADME, organism-based; set-up: dose 50 mg/kg, route oral; conditions: in vivo; summary of the method: as §1
[16] = test system: Lung; assay: Drug uptake in mouse lung at 50 mg/kg, po in 20% HP-beta-CD measured at 8 hrs post dose; assay type: ADME, organism-based; set-up: dose 50 mg/kg, route oral; conditions: in vivo; summary of the method: as §1
[17] = Ratio of Kd(app) for Trypanosoma cruzi CYP51 to EC50 for Trypanosoma cruzi amastigotes infected in mouse C2C12 cells
Summary of the method: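 Ratio of apparent KD to EC50. Apparent KD was approximated from UV–vis spectrophotometric titration of T. cruzi CYP51 in aqueous solution. […] Compounds were added 24 h postinfection at 10 μM down to 5 pM for 72 h at 37 °C, 5% CO2. Fixed cells were DAPI-stained and imaged, in triplicate.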

[18] = Drug uptake in mouse skeletal muscle at 50 mg/kg, po in 20% Kolliphor measured at 8 hrs post dose; assay type: ADME, organism-based, Muscle tissue; set-up: dose 50 mg/kg, route oral; conditions: in vivo; summary of the method: as §1
[19] = test system: C2C12; assay: Cytotoxicity against mouse C2C12 cells up to 10 uM; assay type: cell-based
Summary of the method: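 Mouse C2C12 myoblasts infected with T. cruzi CA-I/72, then exposed at 24 h postinfection to compound at 10 μM down to 5 pM in 5-fold steps for 72 h at 37 °C. Cells fixed in paraformaldehyde, stained with DAPI and scored by automated imaging. Triplicate wells; uninfected and infected untreated wells as controls.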

[20] = test system: Liver microsome; assay: Half life in human liver microsomes; assay type: ADME
[21] = test system: Heart; assay: Drug uptake in mouse heart at 50 mg/kg, po in 20% Kolliphor measured at 8 hrs post dose; assay type: ADME, organism-based; set-up: dose 50 mg/kg, route oral; conditions: in vivo; summary of the method: as §1
[22] = target: Sterol 14-alpha demethylase (Trypanosoma cruzi (strain CL Brener), UniProt Q7Z1V1); assay: Binding affinity to Trypanosoma cruzi CYP51 by UV-vis titration method; conditions: read-out: Kd(app)
Chain of Sterol 14-alpha demethylase (Q7Z1V1 whole entry): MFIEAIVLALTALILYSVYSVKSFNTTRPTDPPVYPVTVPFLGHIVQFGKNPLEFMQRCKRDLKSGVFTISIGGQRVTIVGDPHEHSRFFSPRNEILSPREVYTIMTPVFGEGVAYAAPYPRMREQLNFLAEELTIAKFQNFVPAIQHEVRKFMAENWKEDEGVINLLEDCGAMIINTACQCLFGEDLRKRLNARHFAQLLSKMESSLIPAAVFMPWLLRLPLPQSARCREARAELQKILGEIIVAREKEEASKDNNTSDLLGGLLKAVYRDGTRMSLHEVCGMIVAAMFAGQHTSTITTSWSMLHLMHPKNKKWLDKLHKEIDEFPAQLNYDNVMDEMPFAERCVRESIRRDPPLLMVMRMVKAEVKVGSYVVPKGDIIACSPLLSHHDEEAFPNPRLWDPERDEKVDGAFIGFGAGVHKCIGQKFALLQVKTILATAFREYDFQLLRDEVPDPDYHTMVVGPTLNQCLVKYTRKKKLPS

[23] = target: T1, Cytochrome P450 1A2 (Homo sapiens, UniProt P05177); assay: Inhibition of CYP1A2 in human liver microsomes at 1 uM; assay type: ADME
T1 sequence (P05177 whole entry): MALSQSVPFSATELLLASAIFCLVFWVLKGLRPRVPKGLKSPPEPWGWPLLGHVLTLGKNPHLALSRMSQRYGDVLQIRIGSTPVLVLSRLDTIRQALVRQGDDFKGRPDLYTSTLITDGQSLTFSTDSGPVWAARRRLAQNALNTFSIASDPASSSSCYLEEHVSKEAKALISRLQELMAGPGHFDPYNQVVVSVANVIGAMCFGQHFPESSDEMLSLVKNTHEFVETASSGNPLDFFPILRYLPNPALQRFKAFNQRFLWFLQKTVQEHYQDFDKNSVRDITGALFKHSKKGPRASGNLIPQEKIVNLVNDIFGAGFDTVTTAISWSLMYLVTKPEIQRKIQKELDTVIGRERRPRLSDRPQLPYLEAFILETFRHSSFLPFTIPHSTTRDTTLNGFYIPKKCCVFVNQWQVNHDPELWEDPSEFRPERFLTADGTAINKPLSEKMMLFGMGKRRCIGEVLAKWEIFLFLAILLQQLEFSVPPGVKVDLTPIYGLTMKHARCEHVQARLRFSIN

[24] = Drug uptake in mouse fat at 50 mg/kg, po in 20% HP-beta-CD measured at 8 hrs post dose; assay type: ADME, organism-based, Adipose tissue; set-up: dose 50 mg/kg, route oral; conditions: in vivo; summary of the method: as §1
[25] = test system: Liver; assay: Half life in mouse liver microsomes; assay type: ADME

O=C(N[C@H](Cc1c[nH]c2ccccc12)C(=O)Nc1ccncc1)c1ccc(N2CCN(c3cccc(F)c3)CC2)cc1F
inhibition in vivo at 25 mg/kg [1]: 47.7% | Drug uptake [2]: Active | Drug uptake [3]: Active | Drug uptake [4]: Active | inhibition in vivo at 40 mg/kg [5]: 97.9% | Drug uptake [6]: Active | EC50 [7]: 59 nM | inhibition (INH) [8]: 52% | Drug uptake [9]: Active | t1/2 [10]: 18 min | inhibition (INH) [11]: 84% | inhibition (INH) [12]: 95% | Drug uptake [13]: Active | Drug uptake [14]: Active | Drug uptake [15]: Active | Drug uptake [16]: Active | Ratio [17]: 10 | Drug uptake [18]: Active | Activity [19]: Non-toxic | t1/2 [20]: 6 min | Drug uptake [21]: Active | Kd [22]: 290 nM | inhibition (INH) [23]: 5% | Drug uptake [24]: Active | t1/2 [25]: 20 min
